How the values were obtained:
HL-60(TB) = test: NCI in vitro five dose anticancer assay; assay type: cell-based, human
MOLT-4 = test: NCI in vitro five dose anticancer assay; assay type: cell-based, human
A549/ATCC = test: NCI in vitro five dose anticancer assay; assay type: cell-based, human
NCI-H23 = test: NCI in vitro five dose anticancer assay; assay type: cell-based, human
NCI-H322M = test: NCI in vitro five dose anticancer assay; assay type: cell-based, human; conditions: 48 h
HCC-2998 = test: NCI in vitro five dose anticancer assay; assay type: cell-based, human
HT29 = test: NCI in vitro five dose anticancer assay; assay type: cell-based, human
SW-620 = test: NCI in vitro five dose anticancer assay; assay type: cell-based, human
SF-268 = test: NCI in vitro five dose anticancer assay; assay type: cell-based, human
SNB-19 = test: NCI in vitro five dose anticancer assay; assay type: cell-based, human
U251 = test: NCI in vitro five dose anticancer assay; assay type: cell-based, human
DU-145 = test: NCI in vitro five dose anticancer assay; assay type: cell-based, human
MALME-3M = test: NCI in vitro five dose anticancer assay; assay type: cell-based, human; conditions: 48 h
M14 = test: NCI in vitro five dose anticancer assay; assay type: cell-based, human
MDA-MB-435 = test: NCI in vitro five dose anticancer assay; assay type: cell-based, human
SK-MEL-28 = test: NCI in vitro five dose anticancer assay; assay type: cell-based, human
UACC-257 = test: NCI in vitro five dose anticancer assay; assay type: cell-based, human
UACC-62 = test: NCI in vitro five dose anticancer assay; assay type: cell-based, human
OVCAR-3 = test: NCI in vitro five dose anticancer assay; assay type: cell-based, human
OVCAR-5 = test: NCI in vitro five dose anticancer assay; assay type: cell-based, human
786–0 = test: NCI in vitro five dose anticancer assay; assay type: cell-based, human
A498 = test: NCI in vitro five dose anticancer assay; assay type: cell-based, human
TK-10 = test: NCI in vitro five dose anticancer assay; assay type: cell-based, human
T-47D = test: NCI in vitro five dose anticancer assay; assay type: cell-based, human; conditions: 48 h
RPMI-8226 cell line = test: NCI in vitro one dose anticancer assay; assay type: cell-based; conditions: Homo sapiens, RPMI-8226, 48 h, read-out: % growth inhibition
Method in brief: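 NCI protocol. Test compound added once at 10−5 M to ~60 human tumour lines from nine subpanels. Incubated 48 h at 37 °C, 5% CO2, 95% air, 100% relative humidity. Endpoint by sulforhodamine B protein staining with spectrophotometric absorbance. Growth of treated cells reported as percent of untreated cells.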

[1] = tested on: full panel of 58 human tumor cell lines; test: NCI in vitro five dose anticancer assay, whole panel; assay type: cell-based; conditions: read-out: GI50 (range over panel)
Jurkat = test: MTT anti-proliferative assay; assay type: cell-based, human; conditions: Homo sapiens, Jurkat, 24 h, read-out: IC50 ± SD, Jurkat
c-Src = c-Src (Homo sapiens, UniProt P12931); test: Src kinase assay; assay type: biochemical
Sequence of c-Src (P12931 whole entry): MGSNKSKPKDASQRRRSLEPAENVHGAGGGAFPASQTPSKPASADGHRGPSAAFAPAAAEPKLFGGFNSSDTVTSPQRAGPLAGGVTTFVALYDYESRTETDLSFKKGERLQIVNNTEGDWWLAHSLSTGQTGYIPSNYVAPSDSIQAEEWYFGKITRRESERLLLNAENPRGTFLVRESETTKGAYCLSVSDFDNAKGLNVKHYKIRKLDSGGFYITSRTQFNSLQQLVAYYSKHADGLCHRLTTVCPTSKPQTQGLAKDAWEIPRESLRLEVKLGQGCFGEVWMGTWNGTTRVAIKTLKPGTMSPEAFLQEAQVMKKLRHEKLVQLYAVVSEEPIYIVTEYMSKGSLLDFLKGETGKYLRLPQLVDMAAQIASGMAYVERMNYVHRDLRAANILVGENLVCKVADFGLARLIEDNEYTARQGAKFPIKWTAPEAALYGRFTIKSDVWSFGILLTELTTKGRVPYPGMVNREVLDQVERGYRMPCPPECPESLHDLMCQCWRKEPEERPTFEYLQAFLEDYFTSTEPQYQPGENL

IL-6 = IL-6 ELISA in K-562 cells; assay type: cell-based, human
Method in brief: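 K-562 cells exposed 24 h to vehicle (DMSO), test compound at 10 μM or dexamethasone (positive control). IL-6 secreted into cell-free supernatant quantified by human IL-6 ELISA kit. Expressed as % of vehicle control, mean ± SD of three independent experiments, each in triplicate. Time course: in 12-well plates, medium changed when compound (10 μM) added, and media sampled at 0, 1, 4, 8, 12, 24, 48 h.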

STAT3 = STAT3 activation assay; assay type: cell-based, human; conditions: K-562 cells, 10 μM, 24 h, nuclear extracts
Method in brief: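 K562 cells seeded overnight in 10 cm plates, then given vehicle, test compound (10 μM) or WP1066 (positive control) for 24 h. Nuclear fractions extracted by kit. STAT3 activation measured in nuclear extracts by TransAM STAT3 ELISA per manufacturer. Mean ± SD of three independent experiments, each in triplicate.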

COc1ccc(C=CC(=O)c2ccc(NC(=O)CSc3nnc(-c4cc(OC)c(OC)c(OC)c4)o3)cc2)cc1 [Compound 8v, N-(4-(3-(4-Methoxyphenyl)acryloyl)phenyl)-2-((5-(3,4,5-trimethoxy-phenyl)-1,3,4-oxadiazol-2-yl)thio)acetamide]
TGI (HL-60(TB); HL-60(TB), Leukemia, five dose, 48 h, SRB): 4.10 µM
GI50 (HL-60(TB); Homo sapiens, HL-60, 48 h): 2000 nM
GI50 (MOLT-4; Homo sapiens, MOLT-4, 48 h): 2050 nM
TGI (MOLT-4; MOLT-4, Leukemia, five dose, 48 h, SRB): 5.27 µM
TGI (A549/ATCC; A549/ATCC, Non-Small Cell Lung Cancer, five dose, 48 h, SRB): 3.53 µM
GI50 (A549/ATCC; Homo sapiens, A549, 48 h): 1840 nM
GI50 (NCI-H23; Homo sapiens, NCI-H23, 48 h): 1880 nM
TGI (NCI-H23; NCI-H23, Non-Small Cell Lung Cancer, five dose, 48 h, SRB): 3.97 µM
GI50 (NCI-H322M; Homo sapiens): 1590 nM
TGI (NCI-H322M; Non-Small Cell Lung Cancer, five dose, SRB): 2.98 µM
TGI (HCC-2998; HCC-2998, Colon Cancer, five dose, 48 h, SRB): 3.65 µM
GI50 (HCC-2998; Homo sapiens, HCC 2998, 48 h): 1880 nM
TGI (HT29; HT29, Colon Cancer, five dose, 48 h, SRB): 3.62 µM
GI50 (HT29; Homo sapiens, HT-29, 48 h): 1830 nM
GI50 (SW-620; Homo sapiens, SW-620, 48 h): 1860 nM
TGI (SW-620; SW-620, Colon Cancer, five dose, 48 h, SRB): 3.60 µM
GI50 (SF-268; Homo sapiens, SF-268, 48 h): 1790 nM
TGI (SF-268; SF-268, CNS cancer, five dose, 48 h, SRB): 3.96 µM
GI50 (SNB-19; Homo sapiens, SNB-19, 48 h): 1780 nM
TGI (SNB-19; SNB-19, CNS cancer, five dose, 48 h, SRB): 3.56 µM
GI50 (U251; Homo sapiens, U-251, 48 h): 1680 nM
TGI (U251; U251, CNS cancer, five dose, 48 h, SRB): 3.18 µM
TGI (DU-145; DU-145, Prostate Cancer, five dose, 48 h, SRB): 3.21 µM
GI50 (DU-145; Homo sapiens, DU-145, 48 h): 1750 nM
GI50 (MALME-3M; Homo sapiens, Malme-3M): 1680 nM
TGI (MALME-3M; MALME-3M, Melanoma, five dose, SRB): 3.45 µM
GI50 (M14; Homo sapiens, M14, 48 h): 1600 nM
TGI (M14; M14, Melanoma, five dose, 48 h, SRB): 3.30 µM
GI50 (MDA-MB-435; Homo sapiens, MDA-MB-435, 48 h): 1700 nM
TGI (MDA-MB-435; MDA-MB-435, Melanoma, five dose, 48 h, SRB): 3.40 µM
GI50 (SK-MEL-28; Homo sapiens, SK-MEL-28, 48 h): 1740 nM
TGI (SK-MEL-28; SK-MEL-28, Melanoma, five dose, 48 h, SRB): 3.40 µM
GI50 (UACC-257; Homo sapiens, UACC-257, 48 h): 2160 nM
TGI (UACC-257; UACC-257, Melanoma, five dose, 48 h, SRB): 4.69 µM
GI50 (UACC-62; Homo sapiens, UACC-62, 48 h): 1730 nM
TGI (UACC-62; UACC-62, Melanoma, five dose, 48 h, SRB): 3.43 µM
GI50 (OVCAR-3; Homo sapiens, OVCAR-3, 48 h): 1780 nM
TGI (OVCAR-3; OVCAR-3, Ovarian Cancer, five dose, 48 h, SRB): 3.38 µM
GI50 (OVCAR-5; Homo sapiens, OVCAR-5, 48 h): 1720 nM
TGI (OVCAR-5; OVCAR-5, Ovarian Cancer, five dose, 48 h, SRB): 3.30 µM
TGI (786–0; 786–0, Renal Cancer, five dose, 48 h, SRB): 3.36 µM
GI50 (786–0; Homo sapiens, 786-0, 48 h): 1700 nM
TGI (A498; A498, Renal Cancer, five dose, 48 h, SRB): 23.60 µM
GI50 (A498; Homo sapiens, A498, 48 h): 11 µM
GI50 (TK-10; Homo sapiens, TK-10, 48 h): 1520 nM
TGI (TK-10; TK-10, Renal Cancer, five dose, 48 h, SRB): 3.03 µM
GI50 (T-47D; Homo sapiens, T47D): 2050 nM
TGI (T-47D; T-47D, Breast cancer, five dose, SRB): 5.08 µM
inhibition at 10 µM (RPMI-8226 cell line): 31.3 to 144%
GI50 [1]: 0.32 to 11 µM
IC50 (Jurkat): 2360 ± 470 nM
IC50 (c-Src): 960 ± 200 nM
activity at 10 µM (IL-6; Homo sapiens, K562, 24 h, read-out: IL-6 protein levels (% of control)): 20%
IL-6 levels after 48 h (IL-6; K-562 cells, 10 μM, time course): still downregulated
time of initial downregulation of IL-6 protein levels after treatment (IL-6; K-562 cells, 10 μM, time course 0-48 h): 8 h
inhibition of STAT3 activation (STAT3): most effective
